In brackets after ≈: the same amount, converted by molar mass.
Columns and labels:
Staphylococcus aureus [1] = assay: Antibacterial activity against Staphylococcus aureus ATCC 29213 assessed as complete reduction in bacterial cell growth by CLSI protocol based broth liquid microdilution method; assay type: functional
In short: (§1)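 Broth liquid microdilution per CLSI guidelines; isolates identified on an automated MicroScan system before testing. MIC taken as lowest concentration giving total inhibition of bacterial growth, reported in μg/mL. S. aureus ATCC29213 run as the control strain.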

Staphylococcus aureus [2] = assay: Antibacterial activity against methicillin-resistant Staphylococcus aureus assessed as complete reduction in bacterial cell growth by CLSI protocol based broth liquid microdilution method; assay type: functional; in short: as §1
Staphylococcus aureus [3] = assay: Antibacterial activity against methicillin-sensitive Staphylococcus aureus assessed as complete reduction in bacterial cell growth by CLSI protocol based broth liquid microdilution method; assay type: functional; in short: as §1
Enterococcus faecalis [4] = assay: Antibacterial activity against linezolid-resistant Enterococcus faecalis assessed as complete reduction in bacterial cell growth by CLSI protocol based broth liquid microdilution method; assay type: functional; in short: as §1
Enterococcus faecium [5] = assay: Antibacterial activity against vancomycin-resistant Enterococcus faecium assessed as complete reduction in bacterial cell growth by CLSI protocol based broth liquid microdilution method; assay type: functional; in short: as §1
Staphylococcus aureus [6] = assay: Antibacterial activity against clinical isolates of methicillin-sensitive Staphylococcus aureus assessed as reduction in bacterial cell growth by CLSI protocol based broth microdilution method; assay type: functional; in short: as §1
Enterococcus faecalis [7] = assay: Antibacterial activity against clinical isolates of linezolid-resistant Enterococcus faecalis assessed as complete reduction in bacterial cell growth by CLSI protocol based broth liquid microdilution method; assay type: functional; in short: as §1
Enterococcus faecium [8] = assay: Antibacterial activity against clinical isolates of vancomycin-resistant Enterococcus faecium assessed as complete reduction in bacterial cell growth by CLSI protocol based broth liquid microdilution method; assay type: functional; in short: as §1
[9] = Stability in simulated gastric acid assessed as compound remaining at pH 1.2 incubated for 0.5 hrs; assay type: ADME; settings: read-out: Stability
[10] = Stability in simulated gastric acid assessed as compound remaining at pH 1.2 incubated for 1 hr; assay type: ADME; settings: read-out: Stability
[11] = Stability in simulated gastric acid assessed as compound remaining at pH 1.2 incubated for 1.5 hrs; assay type: ADME; settings: read-out: Stability
[12] = Stability in simulated gastric acid assessed as compound remaining at pH 1.2 incubated for 2 hrs; assay type: ADME; settings: read-out: Stability
HepG2 = assay: Cytotoxicity against human HepG2 cells assessed as reduction in cell viability incubated for 48 hrs by MTT assay; assay type: cell-based; settings: HepG2, 48 h
In short: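 HepG2 cells were grown in RPMI1640 with 10% FBS and plated at about 4×10^4 cells/well in MEM. After 24 h at 37 °C in 5% CO2, compounds were added at the indicated final concentrations for 48 h. MTT was added (0.5 mg/mL final) for 4 h at 37 °C and the formazan dissolved in DMSO. Absorbance was read at 492 nm (630 nm reference). Each compound was tested three times; IC50 given as mean ± SD.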

SMILES | MIC (Staphylococcus aureus [1]) [µg/mL] | MIC (Staphylococcus aureus [2]) [µg/mL] | MIC (Staphylococcus aureus [3]) [µg/mL] | MIC (Enterococcus faecalis [4]) [µg/mL] | MIC (Enterococcus faecium [5]) [µg/mL] | MIC (Staphylococcus aureus [6]) [µg/mL] | MIC (Enterococcus faecalis [7]) [µg/mL] | MIC (Enterococcus faecium [8]) [µg/mL] | remaining at 0.5 h [9] [%] | remaining at 1 h [10] [%] | remaining at 1.5 h [11] [%] | remaining at 2 h [12] [%] | IC50 (HepG2) [µM]
CC(=O)NC[C@H]1CN(c2ccc(-c3ccc(/C=N/N4CC[S+]([O-])CC4)cn3)c(F)c2)C(=O)O1 | 2 (≈ 4.22 µM) | 1 (≈ 2.11 µM) | 2 (≈ 4.22 µM) | 2 (≈ 4.22 µM) | 2 (≈ 4.22 µM) | – | – | – | – | – | – | – | –
CC(=O)NC[C@H]1CN(c2ccc(-c3ccc(/C=N/N4CCNCC4)c(O)c3)c(F)c2)C(=O)O1 | 0.5 (≈ 1.1 µM) | 0.25 (≈ 0.549 µM) | 0.25 (≈ 0.549 µM) | 0.25 (≈ 0.549 µM) | 0.25 (≈ 0.549 µM) | – | – | – | – | – | – | – | –
COc1cc(-c2ccc(N3C[C@H](CNC(C)=O)OC3=O)cc2F)ccc1/C=N/N1CCSCC1 | 2 (≈ 4.11 µM) | 1 (≈ 2.06 µM) | 1 (≈ 2.06 µM) | 1 (≈ 2.06 µM) | 1 (≈ 2.06 µM) | – | – | – | – | – | – | – | –
CC(=O)NC[C@H]1CN(c2ccc(-c3ccc(/C=N/N4CCN(C)CC4)c(O)c3)c(F)c2)C(=O)O1 | 0.125 (≈ 0.266 µM) | 0.125 (≈ 0.266 µM) | 0.12 (≈ 0.256 µM) | 0.25 (≈ 0.532 µM) | 0.25 (≈ 0.532 µM) | 0.5 to 1 (≈ 1.06 to 2.13 µM) | 1 (≈ 2.13 µM) | 1 (≈ 2.13 µM) | 69.8 | 35 | 12.2 | 5.3 | > 25
CC(=O)NC[C@H]1CN(c2ccc(-c3ccc(/C=N/N4CCN(C)CC4)c(C)c3)c(F)c2)C(=O)O1 | 0.5 (≈ 1.07 µM) | 0.5 (≈ 1.07 µM) | 0.5 (≈ 1.07 µM) | 0.5 (≈ 1.07 µM) | 0.5 (≈ 1.07 µM) | – | – | – | – | – | – | – | –
CC(=O)NC[C@H]1CN(c2ccc(-c3ccc(/C=N/N4CCSCC4)c(C(F)(F)F)c3)c(F)c2)C(=O)O1 | 2 (≈ 3.81 µM) | 2 (≈ 3.81 µM) | 2 (≈ 3.81 µM) | 2 (≈ 3.81 µM) | 2 (≈ 3.81 µM) | – | – | – | – | – | – | – | –
COc1cc(-c2ccc(N3C[C@H](CNC(C)=O)OC3=O)cc2F)ccc1/C=N/N1CCOCC1 | 2 (≈ 4.25 µM) | 2 (≈ 4.25 µM) | 2 (≈ 4.25 µM) | 2 (≈ 4.25 µM) | 2 (≈ 4.25 µM) | – | – | – | – | – | – | – | –
CC(=O)NC[C@H]1CN(c2ccc(-c3ccc(/C=N/N4CCCCC4)c(F)c3)c(F)c2)C(=O)O1 | 0.25 (≈ 0.548 µM) | 0.25 (≈ 0.548 µM) | 0.25 (≈ 0.548 µM) | 0.5 (≈ 1.1 µM) | 0.5 (≈ 1.1 µM) | – | – | – | – | – | – | – | –
CC(=O)NC[C@H]1CN(c2ccc(-c3ccc(/C=N/N4CCSCC4)c(F)c3)c(F)c2)C(=O)O1 | 0.25 (≈ 0.527 µM) | 0.25 (≈ 0.527 µM) | 0.25 (≈ 0.527 µM) | 1 (≈ 2.11 µM) | 1 (≈ 2.11 µM) | – | – | – | – | – | – | – | –
CC(=O)NC[C@H]1CN(c2ccc(-c3ccc(/C=N/N4CCNCC4)nc3)c(F)c2)C(=O)O1 | 0.5 (≈ 1.14 µM) | 0.5 (≈ 1.14 µM) | 1 (≈ 2.27 µM) | 0.5 (≈ 1.14 µM) | 0.5 (≈ 1.14 µM) | – | – | – | – | – | – | – | –
CC(=O)NC[C@H]1CN(c2ccc(-c3ccc(/C=N/N4CCSCC4)cn3)c(F)c2)C(=O)O1 | 1 (≈ 2.19 µM) | 0.5 (≈ 1.09 µM) | 2 (≈ 4.37 µM) | 2 (≈ 4.37 µM) | 2 (≈ 4.37 µM) | – | – | – | – | – | – | – | –
CC(=O)NC[C@H]1CN(c2ccc(-c3ccc(/C=N/N4CCS(=O)(=O)CC4)cn3)c(F)c2)C(=O)O1 | 2 (≈ 4.09 µM) | 1 (≈ 2.04 µM) | 1 (≈ 2.04 µM) | 1 (≈ 2.04 µM) | 1 (≈ 2.04 µM) | – | – | – | – | – | – | – | –
CCC(=O)N1CCN(/N=C/c2ccc(-c3ccc(N4C[C@H](CNC(C)=O)OC4=O)cc3F)cc2O)CC1 | 0.25 (≈ 0.489 µM) | 0.25 (≈ 0.489 µM) | 0.25 (≈ 0.489 µM) | 0.25 (≈ 0.489 µM) | 0.25 (≈ 0.489 µM) | 1 to 2 (≈ 1.95 to 3.91 µM) | 1 to 2 (≈ 1.95 to 3.91 µM) | 1 to 2 (≈ 1.95 to 3.91 µM) | – | – | – | – | –
CC(=O)NC[C@H]1CN(c2ccc(-c3ccc(/C=N/N4CCN(C)CC4)c(F)c3)c(F)c2)C(=O)O1 | 1 (≈ 2.12 µM) | 1 (≈ 2.12 µM) | 1 (≈ 2.12 µM) | 1 (≈ 2.12 µM) | 1 (≈ 2.12 µM) | – | – | – | – | – | – | – | –

From ChEMBL document CHEMBL4312003, “Optimization of biaryloxazolidinone as promising antibacterial agents against antibiotic-susceptible and antibiotic-resistant gram-positive bacteria” (Eur J Med Chem, 2020)
